Assay results reported in ChEMBL document CHEMBL4689842, “EUbOPEN Chemogenomics Library wave 1” (2021).
“And” between values parts separate entries of the source, which are not always exact repeats. Equal entries are not always repeated.

Test system: HEK-293T
Test: Multiplex assay against HEK293T;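 on Population Tubulin-Different-Phenotype (%): share of the cells with healthy nuclei that show this phenotype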
Format: toxicity, cell-based
Conditions: human
In short: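 Imaging took place on a CQ1 microscope at 37°C and 5% CO2 once compound had been added to live cells stained at seeding with Hoechst33342, BioTracker Green Microtubule Cytoskeleton Dye, MitoTracker Red and Annexin V Alexa Fluor 680. CellPathfinder machine-learning gating classed cells as Hoechst high-intensity objects or normal cells, classed normal cells as having healthy, pyknosed or fragmented nuclei, and classed pyknosed cells as mitotic or apoptotic. Tubulin, mitochondrial-mass and membrane-permeability phenotypes are per cents of the healthy-nucleus cells.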

[1] = 12 h, 1 µM, compound concentration 1 uM, replicate 1
[2] = 12 h, 1 µM, compound concentration 1 uM, replicate 2
[3] = 12 h, 10 µM, compound concentration 10 uM, replicate 1
[4] = 12 h, 10 µM, compound concentration 10 uM, replicate 2
[5] = 24 h, 1 µM, compound concentration 1 uM, replicate 1
[6] = 24 h, 1 µM, compound concentration 1 uM, replicate 2
[7] = 24 h, 10 µM, compound concentration 10 uM, replicate 1
[8] = 24 h, 10 µM, compound concentration 10 uM, replicate 2

CNCc1ccc(-c2cc(-c3nc(-c4ccc(S(=O)(=O)C(C)C)cc4)cnc3N)on2)cc1 [BERZOSERTIB]
Population Apoptotic (%) [1]: 44% and 25%
Population Fragmented Nuclei (%) [1]: 94% and 79%
Population Hoechst High Intensity Objects (%) [1]: 36% and 50%
Population Membrane Permeable-Phenotype (%) [1]: 31% and 34%
Population Mitochondria Different-Phenotype (%) [1]: 9%
Population Mitotic Cells (%) [1]: 55% and 75%
Population Normal (%) [1]: 63% and 49%
Population Tubulin-Different-Phenotype (%) [1]: 13%
Total Cell Count [1]: 865 and 596
Population Apoptotic (%) [2]: 14% and 11%
Population Fragmented Nuclei (%) [2]: 66%
Population Hoechst High Intensity Objects (%) [2]: 28% and 80%
Population Mitochondria Different-Phenotype (%) [2]: 0% and 16%
Population Mitotic Cells (%) [2]: 85% and 88%
Population Tubulin-Different-Phenotype (%) [2]: 50% and 60%
Total Cell Count [2]: 1257 and 695
Population Apoptotic (%) [3]: 37% and 15%
Population Fragmented Nuclei (%) [3]: 82% and 86%
Population Healthy Nuclei (%) [3]: 12% and 7%
Population Hoechst High Intensity Objects (%) [3]: 48% and 47%
Population Membrane Permeable-Phenotype (%) [3]: 46% and 29%
Population Mitochondria Different-Phenotype (%) [3]: 6% and 7%
Population Mitotic Cells (%) [3]: 62% and 85%
Population Normal (%) [3]: 51% and 52%
Population Pyknosed Nuclei (%) [3]: 5%
Population Tubulin-Different-Phenotype (%) [3]: 18% and 11%
Total Cell Count [3]: 918 and 667
Population Fragmented Nuclei (%) [4]: 95% and 56%
Population Hoechst High Intensity Objects (%) [4]: 34% and 86%
Population Mitochondria Different-Phenotype (%) [4]: 5% and 9%
Population Mitotic Cells (%) [4]: 68% and 92%
Population Tubulin-Different-Phenotype (%) [4]: 82% and 59%
Total Cell Count [4]: 1271 and 770
Population Apoptotic (%) [5]: 43% and 15%
Population Fragmented Nuclei (%) [5]: 91% and 64%
Population Hoechst High Intensity Objects (%) [5]: 39% and 65%
Population Membrane Permeable-Phenotype (%) [5]: 50% and 21%
Population Mitochondria Different-Phenotype (%) [5]: 7% and 13%
Population Mitotic Cells (%) [5]: 56% and 84%
Population Normal (%) [5]: 60% and 34%
Population Pyknosed Nuclei (%) [5]: 3% and 9%
Population Tubulin-Different-Phenotype (%) [5]: 30% and 11%
Total Cell Count [5]: 826 and 568
Population Hoechst High Intensity Objects (%) [6]: 33% and 85%
Population Membrane Permeable-Phenotype (%) [6]: 33% and 60%
Population Mitochondria Different-Phenotype (%) [6]: 4% and 6%
Population Mitotic Cells (%) [6]: 87% and 97%
Population Pyknosed Nuclei (%) [6]: 30%
Population Tubulin-Different-Phenotype (%) [6]: 71% and 81%
Total Cell Count [6]: 1330 and 870
Population Fragmented Nuclei (%) [7]: 65% and 58%
Population Healthy Nuclei (%) [7]: 16% and 26%
Population Hoechst High Intensity Objects (%) [7]: 46% and 73%
Population Membrane Permeable-Phenotype (%) [7]: 36% and 31%
Population Mitotic Cells (%) [7]: 40% and 88%
Population Normal (%) [7]: 53% and 26%
Population Pyknosed Nuclei (%) [7]: 17% and 14%
Population Tubulin-Different-Phenotype (%) [7]: 36% and 27%
Total Cell Count [7]: 767 and 657
Population Apoptotic (%) [8]: 23% and 0%
Population Hoechst High Intensity Objects (%) [8]: 36% and 86%
Population Membrane Permeable-Phenotype (%) [8]: 21% and 56%
Population Mitochondria Different-Phenotype (%) [8]: 14%
Population Mitotic Cells (%) [8]: 76% and 100%
Population Tubulin-Different-Phenotype (%) [8]: 78% and 76%
Total Cell Count [8]: 1281 and 924
